Assay outcomes (PubChem BioAssay)
A selection: hits, their analogues and other compounds. The true share with any hit is near 3.5%.
MrgX1 PAM – positive allosteric modulators of MrgX1, primary screen, HEK293 cells, Fluo-4 calcium flux; FDSS; active compounds read high; B-score at 10 µM; 0.63% of 310,000 active; AID 588675, 2011;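 active = plate-corrected calcium response at least 3 library SD above typical, normal starting fluorescence, not activating the receptor alone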;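 also: compound read alongside a low EC10 to EC30 dose of BAM8-22 agonist; peak minus trough fluorescence over baseline measured at the second addition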
Target sequence (Q96LB2 whole entry, looked up): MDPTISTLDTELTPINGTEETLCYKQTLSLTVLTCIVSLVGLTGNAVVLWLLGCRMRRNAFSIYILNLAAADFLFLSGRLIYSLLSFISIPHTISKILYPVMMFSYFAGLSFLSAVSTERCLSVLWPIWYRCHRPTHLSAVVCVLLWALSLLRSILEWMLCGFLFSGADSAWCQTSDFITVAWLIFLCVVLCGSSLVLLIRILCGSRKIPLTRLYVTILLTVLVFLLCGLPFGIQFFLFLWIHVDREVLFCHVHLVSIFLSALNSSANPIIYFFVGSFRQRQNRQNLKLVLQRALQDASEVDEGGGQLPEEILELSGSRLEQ
RGS4 inh – RGS4 inhibitors, primary screen, cell-based, HEK293 M3R inducible RGS4, calcium flux | 0.45% of 310,000 active | AID 463165, 2010 | B-score at 10 µM | Regulator of G-protein signaling 4 (Homo sapiens), P49798 | Fluo-4 calcium flux; active compounds read high; triggered by carbachol at its EC20;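 active = B-score, a plate-corrected calcium signal, over three deviations above library mean, with baseline fluorescence within five deviations of library mean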;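 also: RGS4 expression induced by doxycycline in cells with stable M3 receptor; B-score is computed from the integrated fluorescence ratio over baseline after carbachol; higher B-score means a larger calcium signal and so more RGS4 inhibition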
Target sequence (P49798 whole entry, looked up): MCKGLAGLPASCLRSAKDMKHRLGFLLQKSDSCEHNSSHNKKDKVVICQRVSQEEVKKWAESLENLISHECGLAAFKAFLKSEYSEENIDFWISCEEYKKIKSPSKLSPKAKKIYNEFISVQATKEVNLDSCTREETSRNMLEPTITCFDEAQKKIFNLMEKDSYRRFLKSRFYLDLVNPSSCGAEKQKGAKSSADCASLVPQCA
RGS4 act – RGS4 potentiators or activators, primary screen, cell-based, HEK293 M3R inducible RGS4, calcium flux; carbachol calcium flux Fluo4; active compounds read low; B-score at 10 µM; 0.92% of 310,000 active; AID 463111, 2010;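 active = B-score of the integrated calcium signal more than 4 SD below the library mean, with starting fluorescence not abnormally high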;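 also: negative B-score means reduced calcium response which marks RGS4 activation or potentiation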
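System: HEK293 FlpIn-TREx cells, stable M3R, doxycycline-inducible RGS4. Timing: overnight RGS4 induction, 30 min dye load 37 °C, 20 min compound RT. Also added: carbachol, ECmax concentration. Measured by: Fluo4 fluorescence kinetic imaging of calcium. Evaluation: integrated calcium ratio converted to B score.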
MrgX1 antagonist – antagonists of human MrgX1 receptor, primary screen, HEK293 cells, Fluo-4 calcium flux | BAM8-22 antagonism; active compounds read low | 1.3% of 310,000 active | Mas-related G-protein coupled receptor member X1 (Homo sapiens), Q96LB2 | AID 588676, 2011 | B-score at 10 µM;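 active = calcium-response B-score plate-corrected more than 3 library SD below zero, starting fluorescence within 5 deviations, no agonist response on first addition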;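 also: peak minus trough fluorescence over baseline after final BAM8-22 challenge near maximal dose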
MrgX1 agonist – agonists of human MrgX1 receptor, primary screen, HEK293 cells, Fluo-4 calcium flux; Fluo-4 calcium fluorescence, agonist mode; active compounds read high; 0.44% of 310,000 active; Mas-related G-protein coupled receptor member X1 (Homo sapiens), Q96LB2; B-score at 10 µM;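 active = calcium response B-score plate-corrected fluorescence ratio at least 3 library SD, with starting fluorescence B-score inside 5 SD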
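Assay system: stable human MrgX1 HEK293 cell line. Quantity: 15,000 cells per well. Schedule: cells plated overnight, dye loaded 0.5 h 37 °C, 0.5 h room temperature. Detection: Fluo-4 NW calcium-flux fluorescence, kinetic read. Read-out basis: peak-minus-minimum fluorescence over baseline, converted to B scores. Control set: positive and negative control wells on each plate.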
RGS4 activ val – reduced carbachol calcium response, RGS4-induced M3R cells, confirmation, RGS4 activator project, cell-based, HEK293 M3R/RGS4 inducible, calcium flux, duplicate. 89% of 1,100 active. inhibition, % at 10 µM. shares compounds with RGS4 act. carbachol calcium flux Fluo4;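 active = inhibition above 3 SD of the buffer control wells, cut at about 41% in these data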;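 also: signal is the integrated peak-minus-minimum Fluo4 fluorescence over baseline ratio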
M3R Ca counter – RGS4 activator counter-screen hit in non-induced cells; shares compounds with RGS4 act; AID 602283; HEK293 M3R non-induced RGS4, Fluo4 calcium flux; after carbachol challenge at its EC90; inhibition, % at 10 µM; 82% of 1,100 active;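 active = inhibition exceeding 3 SD of buffer-only control wells, cut at about 26% in these data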;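 also: percent drop in integrated peak-minus-baseline over baseline Fluo4 ratio after carbachol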
Starred values were filed as active, the others as inactive; i = inactive; . = not tested or not shown.

SMILES | MrgX1 PAM | RGS4 inh | RGS4 act | MrgX1 antagonist | MrgX1 agonist | RGS4 activ val | M3R Ca counter
COc1cc(C)c(C(C)C)cc1S(=O)(=O)N1CCOCC1 | i | i | -8.8* | i | i | 0 | 0
CNc1nc(-c2ccccc2)[n+](-c2ccc(C)cc2)s1 | i | i | -14* | i | i | 97* | 93*
COc1cc(C2C(C#N)=C(N)Oc3cc(O)ccc32)cc(OC)c1OC (stereo unspecified) | i | i | i | i | i | . | .
CCOc1ccc(-n2cc(-c3ccccc3)c3c(N4CCOCC4)ncnc32)cc1 | i | i | -8.2* | i | i | 62* | 0
O=C(Cn1ncc2c3ccccc3n(Cc3ccccc3)c2c1=O)NCc1ccco1 | i | i | i | i | i | . | .
CCN(CC(=O)Nc1c(F)cccc1F)C(=O)CCN1C(=O)c2cccc([N+](=O)[O-])c2C1=O | i | i | i | i | i | . | .
OCC1(Cc2ccccc2Cl)CCN(C/C=C/c2ccccc2)CC1 | i | i | -9.2* | i | i | 94* | 83*
COc1cc(OC)cc(C(=O)NCCS(=O)(=O)N2CCN(Cc3ccccc3)CC2)c1 | i | i | i | i | i | . | .
CC(/C=N/NC(=O)Cn1cnc2ccccc21)=C\c1ccccc1 | i | i | i | i | i | . | .
Cc1cccc(C(C)C)c1NC(=O)c1cc2ccccc2o1 | i | i | i | i | i | . | .
O=C(NCCN1CCOCC1)N1c2ccccc2Sc2ccccc21 | i | i | -11* | i | i | 83* | 54*
COc1ccc2cc(S(=O)(=O)N3CCOCC3)ccc2c1 | i | i | i | i | i | . | .
N/C(=N\OC(=O)Oc1ccccc1)c1ccc(Cl)cc1 | i | i | -9.5* | i | i | . | .
COc1ccc(-c2csc(N3CCN(c4cc(C)nc5ccccc45)CC3)n2)cc1OC | i | i | -8.5* | i | i | 92* | 86*
Cc1cc(OCC(=O)N2CCN(c3ccccn3)CC2)cc(C)c1Br | i | i | i | i | i | . | .
CCN(CC)c1ccc(/C=N/NC(=O)c2cc(C)nc3ccccc23)cc1 | i | i | i | i | i | . | .
Cn1cc(C=C2C(=O)OC3(CCCCC3)OC2=O)c2ccccc21 | i | i | i | i | i | . | .
CCCCn1c(N)c(N(CCOC)C(=O)c2cccc(S(=O)(=O)N(C)c3ccc(C)cc3)c2)c(=O)[nH]c1=O | i | i | i | i | i | . | .
CCOc1ccc(S(=O)(=O)NC(C)(C)C)cc1-c1nc2c(C(C)(C)C)nn(C)c2c(=O)[nH]1 | i | i | -10* | i | i | 76* | 46*
CC(C)CNC(=O)C(=O)NCC1CCCN1S(=O)(=O)c1cccs1 (stereo unspecified) | i | i | i | i | i | . | .
COc1cc(C2CC(=O)Nc3c2c(=O)nc2c(C)cccn32)cc(OC)c1OC (stereo unspecified) | i | i | i | i | i | . | .
COc1ccc(N(C(C)C(=O)N/N=C/c2cccnc2)S(C)(=O)=O)cc1 (stereo unspecified) | i | i | i | i | i | . | .
Cc1c(CC(=O)N2CCC(C(N)=O)CC2)c(=O)oc2cc3c(cc12)CCC1(CCCCC1)O3 | i | i | -8.9* | i | i | 92* | 78*
Nn1c(SCc2cccc(Br)c2)nnc1-c1cccnc1 | i | i | i | i | i | . | .
CCCC(CCC)C(=O)Nc1ccc2c(c1)N(C(=O)CCN1CCN(C)CC1)c1ccccc1CC2 | i | i | i | i | i | . | .
SMILES | MrgX1 PAM | RGS4 inh | RGS4 act | MrgX1 antagonist | MrgX1 agonist | RGS4 activ val | M3R Ca counter
Cc1ccc(Sc2ccc(N)cc2C#N)cc1 | i | i | -8.8* | i | i | 83* | 42*
Cc1ccc(S(=O)(=O)NC(CC(C)C)C(=O)Oc2ccc3c4c(c(=O)oc3c2)CCC4)cc1 (stereo unspecified) | i | i | -9.4* | i | i | 92* | 92*
CN1CCN(Cc2cccc(Oc3ccc(Cl)cc3)c2)CC1 | i | i | -12* | i | i | 90* | 38*
Cc1nc2ccccc2c2oc(C(=O)NCC3COc4ccccc4O3)cc12 (stereo unspecified) | i | i | -11* | i | i | 82* | 42*
COc1cc(OC)cc(C(=O)NCCc2ccc(OC)c(OC)c2)c1 | i | i | i | i | i | . | .
Cc1noc2ncnc(Oc3cc(Cl)ccc3Cl)c12 | i | i | i | i | i | . | .
COc1ccc(C2=NN(C(=O)C(O)c3ccccc3)C(O)(C(F)(F)F)C2)cc1 (stereo unspecified) | i | i | i | i | 29* | . | .
CCOc1ccc(NC(=O)CN(C)C(=O)CCNC(=O)c2ccc(Br)cc2)cc1OCC | i | i | i | i | i | . | .
CCCCn1c(SCC(=O)N2CCOCC2)nnc1-c1ccoc1C | i | i | i | i | i | . | .
COc1ccc(S(=O)(=O)N2CCN(Cc3ccc4c(c3)OCO4)CC2)cc1 | i | i | -11* | i | i | 62* | 84*
Cc1ccc(/C=C/C(O)=C2/C(=O)N(C)C3(C)CC2c2ccccc2O3)cc1 (stereo unspecified) | i | i | -8* | i | i | 73* | 84*
OC(CN1CCCCC1)CN(c1ccccc1)c1ccccc1 (stereo unspecified) | i | i | -9.8* | i | i | 90* | 58*
O=C(O)CCC(=O)Nc1ccc2c(c1)Cc1cc(NC(=O)CCC(=O)O)ccc1-2 | i | i | i | i | i | . | .
CCc1ccccc1NC(=S)N1N=CCC1c1ccccc1 (stereo unspecified) | i | i | i | i | 37* | . | .
Cc1ccc(S(=O)(=O)N(CC(=O)N=Nc2c(O)[nH]c3ccccc23)c2cccc(C)c2)cc1 | i | i | i | i | i | . | .
CCCCc1cc(=O)oc2cc(OCC(=O)NCc3ccccn3)c(Cl)cc12 | i | i | i | i | i | . | .
CC(C)S(=O)(=O)c1csc(NC(=O)Nc2cc(Cl)ccc2Cl)c1Cl | i | i | i | i | i | . | .
Cc1cccc(S(=O)(=O)N2CCN(Cc3ccc4c(c3)OCO4)CC2)c1 | i | i | -10* | i | i | 68* | 84*
